Reference: ChEMBL document CHEMBL4627259, “Discovery of LY3325656: A GPR142 agonist suitable for clinical testing in human” (Bioorg Med Chem Lett, 2020)

How the values were obtained:
[1] = molecular target: T1, Probable G-protein coupled receptor 142 (Homo sapiens, UniProt Q7Z601); assay: Agonist activity at human GPR142 receptor expressed in HEK293 cells assessed as accumulation of inositol phosphate incubated for 1 hr followed by IP1-d2 addition by HTRF assay; assay type: functional, cell-based
T1 sequence (Q7Z601 whole entry): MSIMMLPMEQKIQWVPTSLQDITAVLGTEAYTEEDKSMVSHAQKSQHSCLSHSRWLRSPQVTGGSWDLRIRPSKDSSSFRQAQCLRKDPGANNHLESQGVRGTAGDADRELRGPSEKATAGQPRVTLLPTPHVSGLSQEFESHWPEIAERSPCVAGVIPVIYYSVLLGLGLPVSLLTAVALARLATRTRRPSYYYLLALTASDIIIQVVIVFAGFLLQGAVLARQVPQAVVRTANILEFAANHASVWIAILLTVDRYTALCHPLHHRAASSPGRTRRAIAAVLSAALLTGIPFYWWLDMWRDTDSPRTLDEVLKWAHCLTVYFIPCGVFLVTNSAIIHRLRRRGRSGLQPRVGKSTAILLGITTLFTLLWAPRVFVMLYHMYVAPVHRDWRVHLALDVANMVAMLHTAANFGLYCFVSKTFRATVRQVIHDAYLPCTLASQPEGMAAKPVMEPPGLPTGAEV
Summary of the method: (§1)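 HEK293 cells stably expressing human GPR142 (DMEM, 10% FBS, 800 ug/mL G418, 37 °C, 5% CO2), seeded 5000 cells/well and left 18 h to attach. Compounds added at 30 uM to 1 nM, 1 h incubation in HBSS (+Ca, +Mg), 0.1% BSA, 50 mM LiCl, 20 mM HEPES pH 7.2. IP-1 HTRF read-out: IP1-d2 then cryptate, 1 h at 25 °C, 665/620 nm ratio converted via IP-1 standard curve; EC50 by 4-parameter logistic fit.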

[2] = molecular target: T2, Probable G-protein coupled receptor 142 (Homo sapiens) (UniProt Q7Z601); assay: Agonist activity at human GPR142 receptor expressed in HEK293 cells assessed as accumulation of inositol phosphate at 30 uM to 1 nM incubated for 1 hr followed by IP1-d2 addition by HTRF assay relative to control; assay type: functional, cell-based; summary of the method: as §1
T2 sequence (whole entry): T1 sequence (Q7Z601 whole entry)

[3] = Drug metabolism in mouse microsomes assessed as drug turnover at 20 uM measured after 30 mins by LCMS analysis; assay type: ADME, Microsome; conditions: read-out: Drug metabolism
Summary of the method: (§2)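 High-throughput microsomal stability: compound at 20 uM incubated with mouse, rat, dog or human liver microsomes at 37 °C; percent parent remaining measured after 30 min and reported as % turnover.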

[4] = Drug metabolism in rat microsomes assessed as drug turnover at 20 uM measured after 30 mins by LCMS analysis; assay type: ADME, Microsome; conditions: read-out: Drug metabolism; summary of the method: as §2
[5] = Drug metabolism in dog microsomes assessed as drug turnover at 20 uM measured after 30 mins by LCMS analysis; assay type: ADME, Canis lupus familiaris, Microsome; conditions: read-out: Drug metabolism; summary of the method: as §2
[6] = Drug metabolism in human microsomes assessed as drug turnover at 20 uM measured after 30 mins by LCMS analysis; assay type: ADME, Microsome; conditions: read-out: Drug metabolism; summary of the method: as §2

EC50 [1] [µM] | Emax [2] [%] | metabolised at 0.5 h, 20 µM [3] [%] | metabolised at 0.5 h, 20 µM [4] [%] | metabolised at 0.5 h, 20 µM [5] [%] | metabolised at 0.5 h, 20 µM [6] [%] | Structure (SMILES)
0.032 | 102 | 70 | 80 | 52 | 84 | CN(C(=O)c1cccc(C(F)(F)F)c1)[C@@H]1CCC[C@H](c2nnc(-c3cnc4n3CCOC4)[nH]2)C1
0.071 | 104 | 90 | 37 | 40 | 42 | Cc1ncn(C)c1NC(=O)[C@H]1CCC[C@@H](N(C)C(=O)c2cccc(OC(F)(F)F)c2)C1
0.016 | 121 | 46 | 13 | 48 | 82 | Cc1ncn(C2CCC2)c1-c1nnc([C@@H]2C[C@H](N(C)C(=O)c3cccc(C(F)(F)F)c3)CCO2)[nH]1
0.081 | 114 | 67 | 59 | 38 | 62 | Cc1ncn(CC(F)(F)F)c1NC(=O)[C@H]1CCC[C@@H](N(C)C(=O)c2cccc(C(F)(F)F)c2)C1
0.053 | 107 | 39 | 16 | 7 | 18 | CN(C(=O)c1cccc(C(F)(F)F)c1)[C@@H]1CCO[C@H](c2nnc(-c3cnc4n3CCC4)[nH]2)C1
0.041 | 109 | 82 | 67 | 83 | 90 | Cc1ncn(CC(F)F)c1-c1nnc([C@H]2CCC[C@@H](N(C)C(=O)c3cccc(C(F)(F)F)c3)C2)[nH]1
0.046 | 98 | 53 | 41 | 22 | 69 | Cc1ncc(-c2nnc([C@H]3CCC[C@@H](N(C)C(=O)c4cccc(C(F)(F)F)c4)C3)[nH]2)n1C
0.076 | 101 | 36 | 36 | 9 | 13 | Cc1nc[nH]c1-c1nnc([C@H]2CCC[C@@H](N(C)C(=O)c3cccc(C(F)(F)F)c3)C2)[nH]1
0.031 | 115 | 76 | 52 | 33 | 48 | Cc1ncn(C(C)C)c1NC(=O)[C@H]1CCC[C@@H](N(C)C(=O)c2cccc(C(F)(F)F)c2)C1
0.014 | 123 | 83 | 64 | 63 | 69 | Cc1ncn(CC2CC2)c1-c1nnc([C@@H]2C[C@H](N(C)C(=O)c3cccc(C(F)(F)F)c3)CCO2)[nH]1
0.011 | 117 | 64 | 43 | 46 | 67 | Cc1ncn(C)c1-c1nnc([C@H]2CCC[C@@H](N(C)C(=O)c3cccc(C(F)(F)F)c3)C2)[nH]1
0.102 | 108 | 27 | 28 | 17 | 12 | CN(C(=O)c1cccc(C(F)(F)F)c1)[C@@H]1CCO[C@H](c2nnc(-c3cnc4n3CCOC4)[nH]2)C1
 |  | 17 | 15 | 16 | 7 | Cc1ncn(C)c1-c1nnc([C@@H]2C[C@H](N(C)C(=O)c3cccc(Cl)c3)CCO2)[nH]1
 |  | 39 | 14 | 16 | 10 | Cc1ncn(C)c1-c1nnc([C@@H]2C[C@H](N(C)C(=O)c3cccc(OC(F)(F)F)c3)CCO2)[nH]1
